The values that follow come from ChEMBL document CHEMBL3351278, “Pyridine-3-carboxamide-6-yl-ureas as novel inhibitors of bacterial DNA gyrase: structure based design, synthesis, SAR and antimicrobial activity” (Eur J Med Chem, 2014).

One data set has as its target DNA gyrase (Escherichia coli, UniProt P0AES4+P0AES6). Put plainly: Inhibition of Escherichia coli GyrB A2B2 subunits assessed reduction in DNA supercoiling activity by malachite green dye based by spectrophotometry. The format is protein-complex assay. In short, it runs like this:
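Inhibition was measured as loss of ATPase activity of the E. coli GyrB enzyme and reported as IC50.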

Data set [1] has as its system Staphylococcus aureus. Put plainly: Antibacterial activity against Staphylococcus aureus ATCC 29213 incubated for 24 hrs by broth microdilution method. The format is functional. Particulars: ATCC 29213, 24 h. Background: In broth dilution the organism is exposed to a series of concentrations in liquid medium.
For another data set, the system named is Enterococcus faecalis. Nature of the data set: Antibacterial activity against Enterococcus faecalis ATCC 29212 incubated for 24 hrs by broth microdilution method. Format: functional. Particulars: ATCC 29212, 24 h.
Data set [2] relates to Streptococcus pyogenes. Put plainly: Antibacterial activity against Streptococcus pyogenes ATCC 51339 incubated for 24 hrs by broth microdilution method. The format is functional. Particulars: ATCC 51339, 24 h.
The next data set deals with Haemophilus influenzae. Put plainly: Antibacterial activity against Haemophilus influenzae ATCC 49247 incubated for 24 hrs by broth microdilution method. The format is functional. The conditions noted are these: ATCC 49247, 24 h.
The test system of data set [3] is Staphylococcus aureus. Put plainly: Antibacterial activity against Staphylococcus aureus ATCC 29213 incubated for 24 hrs in presence of 50% horse serum by broth microdilution method. Format: functional. Particulars: ATCC 29213, 24 h.
Data set [4] relates to Staphylococcus aureus. Put plainly: Potency shift, ratio of MIC against Staphylococcus aureus ATCC 29213 in presence of 50% horse serum to MIC against taphylococcus aureus ATCC 29213 in absence of 50% horse serum. The format is functional.
Data set [5] is described as follows: Retention time of the compound by HPLC method. The format is physicochemical.
In data set [6] the test system is Staphylococcus aureus. Nature of the data set: Antibacterial activity against Staphylococcus aureus ATCC 29213 expressing GyrB T173N mutant incubated for 24 hrs by broth microdilution method. Format: functional. Particulars: ATCC 29213, 24 h.
The test system of data set [7] is Streptococcus pyogenes. Nature of the data set: Antibacterial activity against Streptococcus pyogenes ATCC 51339 expressing ParE A53S mutant incubated for 24 hrs by broth microdilution method. The conditions noted are these: ATCC 51339, 24 h. Format: functional.
The test system of data set [8] is Staphylococcus aureus. Put plainly: Antibacterial activity against Staphylococcus aureus ATCC 29213 expressing GyrB T173N and ParE T167N mutant incubated for 24 hrs by broth microdilution method. The format is functional. Particulars: ATCC 29213, 24 h.
The subject of data set [9] is Staphylococcus epidermidis. Put plainly: Antibacterial activity against Staphylococcus epidermidis ATCC 12228 incubated for 24 hrs by broth microdilution method. Particulars: ATCC 12228, 24 h. Format: functional.
For another data set, the system named is Streptococcus pneumoniae. Put plainly: Antibacterial activity against Streptococcus pneumoniae ATCC 49616 incubated for 24 hrs by broth microdilution method. Format: functional. Particulars: ATCC 49616, 24 h.
The test system of data set [10] is Escherichia coli. Put plainly: Antibacterial activity against Escherichia coli ATCC 25922 incubated for 24 hrs by broth microdilution method. Format: functional. The conditions noted are these: ATCC 25922, 24 h.
For data set [11], the system named is Escherichia coli. Put plainly: Antibacterial activity against Escherichia coli N43 expressing efflux pump mutant incubated for 24 hrs by broth microdilution method. The conditions noted are these: N43, 24 h. The format is functional.

pIC50: −log10 of the molar value. Converted amounts (≈) assume the structure as drawn.

Usually pIC50 stands for −log10 of the IC50, conventionally taken in molar units. A high value points to a small IC50. As to `CCNC(=O)Nc1cc(Nc2cccnc2)c(C(=O)Nc2ccccc2)cn1`, the pIC50 against DNA gyrase was 6.37. The MIC against Staphylococcus aureus [1] is 1 µg/mL (≈ 2.66 µM); in the data set on Enterococcus faecalis, 0.25 µg/mL (≈ 0.664 µM); against Streptococcus pyogenes [2], 1 µg/mL (≈ 2.66 µM); in the data set on Haemophilus influenzae it was above 64 µg/mL; in the data set on Staphylococcus aureus [3] it was 2 µg/mL. For the same compound, the Ratio with Staphylococcus aureus [4] stood at 2. For the same compound, in [5], the Retention_time is recorded as 1.46 min.
`CCNC(=O)Nc1ccc(C(=O)Nc2cccc(F)c2)cn1` gave a pIC50 on DNA gyrase of 5.52. The MIC is 32 µg/mL (≈ 106 µM) in the data set on Staphylococcus aureus [1]; 32 µg/mL (≈ 106 µM) against Enterococcus faecalis; 32 µg/mL (≈ 106 µM) in the data set on Streptococcus pyogenes [2]; above 64 µg/mL against Haemophilus influenzae; above 64 µg/mL in the data set with Staphylococcus aureus [6]; above 64 µg/mL against Streptococcus pyogenes [7]. Moreover, the Retention_time in [5] is on record as 1.74 min.
Consider `CCNC(=O)Nc1ccc(C(=O)Nc2cccc(C)c2)cn1`, for which the pIC50 against DNA gyrase is 5.47. The MIC with Staphylococcus aureus [1] was 32 µg/mL (≈ 107 µM); against Enterococcus faecalis it was 32 µg/mL (≈ 107 µM); against Streptococcus pyogenes [2], 32 µg/mL (≈ 107 µM); in the data set with Haemophilus influenzae, above 64 µg/mL; with Staphylococcus aureus [6], above 64 µg/mL; in the data set on Streptococcus pyogenes [7], above 64 µg/mL. Also, the Retention_time in data set [5] came to 1.76 min.
On DNA gyrase, `CCNC(=O)Nc1cc(-n2cccn2)c(C(=O)Nc2cccc(Cl)c2)cn1` had a pIC50 of 5.53. Moreover, the MIC in the data set on Staphylococcus aureus [1] is 8 µg/mL (≈ 20.8 µM); in the data set on Enterococcus faecalis, 1 µg/mL (≈ 2.6 µM); against Streptococcus pyogenes [2], 4 µg/mL (≈ 10.4 µM); against Haemophilus influenzae it was above 64 µg/mL; against Staphylococcus aureus [6], 32 µg/mL (≈ 83.2 µM); in the data set on Streptococcus pyogenes [7], 16 µg/mL (≈ 41.6 µM). The MIC is above 64 µg/mL against Staphylococcus aureus [8]; 2 µg/mL (≈ 5.2 µM) in data set [9]; 1 µg/mL (≈ 2.6 µM) against Streptococcus pneumoniae; above 64 µg/mL against Escherichia coli [10]; 32 µg/mL (≈ 83.2 µM) against Escherichia coli [11]. In [5], this compound displayed a Retention_time of 1.83 min.
As for `CCNC(=O)Nc1cc(Nc2ccccc2)c(C(=O)Nc2ccccc2)cn1`, on DNA gyrase, the pIC50 is 7.40. In addition, the MIC was 1 µg/mL (≈ 2.66 µM) against Staphylococcus aureus [1]; 0.25 µg/mL (≈ 0.666 µM) against Enterococcus faecalis; 2 µg/mL (≈ 5.33 µM) against Streptococcus pyogenes [2]; above 64 µg/mL with Haemophilus influenzae; 2 µg/mL (≈ 5.33 µM) with Staphylococcus aureus [6]; 16 µg/mL (≈ 42.6 µM) against Streptococcus pyogenes [7]. For the same compound, the MIC is above 64 µg/mL against Staphylococcus aureus [8]; 0.25 µg/mL (≈ 0.666 µM) in [9]; 1 µg/mL (≈ 2.66 µM) in the data set on Streptococcus pneumoniae; above 64 µg/mL with Escherichia coli [10]; 8 µg/mL (≈ 21.3 µM) in the data set with Escherichia coli [11]. This compound came in with a Retention_time in [5] of 1.58 min.
`CCNC(=O)Nc1cc(Nc2ccccc2)c(C(=O)Nc2cccc(C)c2)cn1` showed a pIC50 against DNA gyrase of 6.85. In addition, the MIC in the data set with Staphylococcus aureus [1] is 1 µg/mL (≈ 2.57 µM); in the data set on Enterococcus faecalis, 0.125 µg/mL (≈ 0.321 µM); against Streptococcus pyogenes [2] it was 2 µg/mL (≈ 5.14 µM); in the data set on Haemophilus influenzae, above 64 µg/mL; in the data set with Staphylococcus aureus [6] it was above 64 µg/mL; with Streptococcus pyogenes [7] it was above 64 µg/mL. In addition, the MIC was above 64 µg/mL in the data set on Staphylococcus aureus [8]; 0.5 µg/mL (≈ 1.28 µM) in data set [9]; 0.5 µg/mL (≈ 1.28 µM) in the data set on Streptococcus pneumoniae; above 64 µg/mL with Escherichia coli [10]; above 64 µg/mL in the data set on Escherichia coli [11]. Further, the Retention_time in [5] turned out to be 1.68 min.
With `CCNC(=O)Nc1cc(Nc2ccccc2)c(C(=O)Nc2cccc(Cl)c2)cn1`, the pIC50 at DNA gyrase is 6.82. In addition, the MIC in the data set with Staphylococcus aureus [1] was 0.5 µg/mL (≈ 1.22 µM); against Enterococcus faecalis, 0.125 µg/mL (≈ 0.305 µM); in the data set with Streptococcus pyogenes [2] it was 4 µg/mL (≈ 9.76 µM); with Haemophilus influenzae, above 64 µg/mL; with Staphylococcus aureus [6] it was 1 µg/mL (≈ 2.44 µM); with Streptococcus pyogenes [7], 32 µg/mL (≈ 78.1 µM). The MIC against Staphylococcus aureus [8] is above 64 µg/mL; in data set [9], 0.5 µg/mL (≈ 1.22 µM); in the data set with Streptococcus pneumoniae it was 1 µg/mL (≈ 2.44 µM); with Escherichia coli [10] it was above 64 µg/mL; against Escherichia coli [11], above 64 µg/mL. This compound also had a Retention_time in [5] of 1.71 min.
`CCNC(=O)Nc1cc(Nc2ccccc2)c(C(=O)Nc2ccc(NC(C)=O)nc2)cn1` showed a pIC50 on DNA gyrase of 7.41. Moreover, the MIC is 2 µg/mL (≈ 4.61 µM) against Staphylococcus aureus [1]; 0.125 µg/mL (≈ 0.288 µM) against Enterococcus faecalis; 0.5 µg/mL (≈ 1.15 µM) in the data set with Streptococcus pyogenes [2]; above 64 µg/mL against Haemophilus influenzae; above 64 µg/mL in the data set on Staphylococcus aureus [6]; 2 µg/mL (≈ 4.61 µM) with Streptococcus pyogenes [7]. Besides, the MIC in the data set with Staphylococcus aureus [3] was 8 µg/mL; with Staphylococcus aureus [8], above 64 µg/mL; in data set [9], 0.25 µg/mL (≈ 0.577 µM); with Streptococcus pneumoniae, 0.125 µg/mL (≈ 0.288 µM); with Escherichia coli [10], above 64 µg/mL; against Escherichia coli [11], above 64 µg/mL. Besides, the Ratio in the data set on Staphylococcus aureus [4] is given as 4. Further, the Retention_time in [5] was determined as 1.45 min.
